According to ChEMBL document CHEMBL1126653, “Structure-function studies of amphiphilic antibacterial peptides” (1993):
≈ marks a conversion by molar mass, not a printed value. Peptide text beside a SMILES is read from it.

Experiments:
Pseudomonas aeruginosa [1] = experiment: Compound tested for the antimicrobial activity against Pseudomonas aeruginosa strain 8; assay type: functional
How it was run: (§1)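 Microbroth dilution in Tryptic Soy Broth; inoculum 5×10^5 CFU/mL; plates incubated at 37 °C for 18-20 h; value reported as minimal inhibitory concentration (µg/mL).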

Pseudomonas aeruginosa [2] = experiment: Compound tested for the antimicrobial activity against Pseudomonas aeruginosa strain 6; assay type: functional; how it was run: as §1
Pseudomonas aeruginosa [3] = experiment: Compound tested for the antimicrobial activity against Pseudomonas aeruginosa strain 7; assay type: functional; how it was run: as §1
Staphylococcus aureus [4] = experiment: Compound tested for the activity against Staphylococcus aureus strain 9; assay type: functional; how it was run: as §1
Pseudomonas aeruginosa [5] = experiment: Compound tested for the antimicrobial activity against Pseudomonas aeruginosa strain 11; assay type: functional; how it was run: as §1
Pseudomonas aeruginosa [6] = experiment: Compound tested for the antimicrobial activity against Pseudomonas aeruginosa strain 4; assay type: functional; how it was run: as §1
[7] = Hemolytic activity towards human erythrocytes is evaluated for magainin 2 at peptide concentration of 25 ug/mL; assay type: functional
How it was run: (§2)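 Washed human erythrocytes from healthy volunteers (3 mL packed cells, PBS pH 7.4 washes, diluted to 20 mL) exposed to peptide in PBS at 25-200 µg/mL, 30 min at 37 °C; supernatant absorbance at 576 nm after centrifugation; 0.1% Triton X-100 taken as 100% hemolysis; duplicates.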

Staphylococcus aureus [8] = experiment: Compound tested for the activity against Staphylococcus aureus strain 11; assay type: functional; how it was run: as §1
Staphylococcus aureus [9] = experiment: Compound tested for the activity against Staphylococcus aureus strain 3; assay type: functional; how it was run: as §1
Pseudomonas aeruginosa [10] = experiment: Compound tested for in vitro susceptibility against ATCC strain 27853 of Pseudomonas aeruginosa; assay type: functional; conditions: ATCC 27853; how it was run: as §1
Staphylococcus aureus [11] = experiment: Compound tested for the activity against Staphylococcus aureus strain 7; assay type: functional; how it was run: as §1
Pseudomonas aeruginosa [12] = experiment: Compound tested for the antimicrobial activity against Pseudomonas aeruginosa strain 2; assay type: functional; how it was run: as §1
[13] = Hemolytic activity towards human erythrocytes is evaluated for magainin 2 at peptide concentration of 200 µg/mL; assay type: functional; how it was run: as §2
Enterobacter cloacae [14] = experiment: Compound tested for the antimicrobial activity against Enterobacter cloacae ROS; assay type: functional
How it was run: (§3)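 MIC by microbroth dilution in Tryptic Soy Broth; inoculum 5×10^5 CFU/mL; plates incubated 18-20 h at 37 °C; assay pH approximately 7.4.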

Pseudomonas aeruginosa [15] = experiment: Compound tested for the antimicrobial activity against Pseudomonas aeruginosa strain 1; assay type: functional; how it was run: as §1
Shigella flexneri = experiment: Compound tested for the antimicrobial activity against Shigella flexneri; assay type: functional; how it was run: as §3
Staphylococcus aureus [16] = experiment: Compound tested for the activity against Staphylococcus aureus strain 1; assay type: functional; how it was run: as §1
Staphylococcus aureus [17] = experiment: Compound tested for the activity against Staphylococcus aureus strain 2; assay type: functional; how it was run: as §1
Staphylococcus aureus [18] = experiment: Compound tested for the activity against Staphylococcus aureus strain 8; assay type: functional; how it was run: as §1
Staphylococcus aureus [19] = experiment: Compound tested for the activity against Staphylococcus aureus strain 6; assay type: functional; how it was run: as §1
Pseudomonas aeruginosa [20] = experiment: Compound tested for the antimicrobial activity against Pseudomonas aeruginosa strain 9; assay type: functional; how it was run: as §1
Enterobacter cloacae [21] = experiment: Compound tested for the antimicrobial activity against Enterobacter cloacae; assay type: functional; how it was run: as §1
Proteus mirabilis = experiment: Compound tested for the antimicrobial activity against Proteus mirabilis; assay type: functional; how it was run: as §1
Pseudomonas aeruginosa [22] = experiment: Compound tested for the antimicrobial activity against Pseudomonas aeruginosa strain ATCC 25916; assay type: functional; how it was run: as §1
Staphylococcus aureus [23] = experiment: Compound tested for the activity against Staphylococcus aureus strain 5; assay type: functional; how it was run: as §1
Staphylococcus aureus [24] = experiment: Compound tested for the activity against Staphylococcus aureus strain 10; assay type: functional; how it was run: as §1
[25] = Hemolytic activity towards human erythrocytes is evaluated for magainin 2 at peptide concentration of 50 µg/mL; assay type: functional; how it was run: as §2
Staphylococcus aureus [26] = experiment: Compound tested for the activity against Staphylococcus aureus strain ATCC 28953; assay type: functional; how it was run: as §1
Pseudomonas aeruginosa [27] = experiment: Compound tested for the antimicrobial activity against Pseudomonas aeruginosa strain 10; assay type: functional; how it was run: as §1
Escherichia coli = experiment: Compound tested for in vitro susceptibility against ATCC strain 25922 of Escherichia coli; assay type: functional; conditions: ATCC25922; how it was run: as §1
[28] = Hemolytic activity towards human erythrocytes is evaluated for magainin 2 at peptide concentration of 100 µg/mL; assay type: functional; how it was run: as §2
Klebsiella pneumoniae = experiment: Compound tested for the antimicrobial activity against Klebsiella pneumoniae; assay type: functional; how it was run: as §3
Staphylococcus aureus [29] = experiment: Compound tested for the activity against Staphylococcus aureus strain 4; assay type: functional; how it was run: as §1
Pseudomonas aeruginosa [30] = experiment: Compound tested for the antimicrobial activity against Pseudomonas aeruginosa strain 3; assay type: functional; how it was run: as §1
Pseudomonas aeruginosa [31] = experiment: Compound tested for the antimicrobial activity against Pseudomonas aeruginosa strain 5; assay type: functional; how it was run: as §1
[32] = tested on: Salmonella enterica subsp. enterica serovar Anatum; experiment: (§4) Compound tested for the antimicrobial activity against S. a natum; assay type: functional, salmoneila onotum; how it was run: as §1
[33] = tested on: Acinetobacter calcoaceticus subsp. anitratus; experiment: Compound tested for the antimicrobial activity against Acinetobacter anitratus; assay type: functional, aeinetobacter anitrotap; how it was run: as §3
Staphylococcus aureus [34] = experiment: Compound tested for in vitro susceptibility against ATCC strain 29213 of Staphylococcus aureus; assay type: functional; how it was run: as §1
[35] = tested on: Salmonella enterica subsp. enterica serovar Anatum; experiment: as §4; assay type: functional, salmoneila anatum; how it was run: as §1

What does the source list for `CC(C)C[C@H](NC(=O)[C@H](CCCCN)NC(=O)[C@H](CC(C)C)NC(=O)[C@H](Cc1ccccc1)NC(=O)[C@H](CCCCN)NC(=O)[C@H](CCCCN)NC(=O)[C@H](C)NC(=O)[C@H](Cc1ccccc1)NC(=O)[C@H](CCCCN)NC(=O)[C@H](CCCCN)NC(=O)[C@H](Cc1ccccc1)NC(=O)[C@H](CC(C)C)NC(=O)[C@@H](N)CCCCN)C(=O)N[C@@H](Cc1ccccc1)C(=O)N[C@@H](CCCCN)C(=O)N[C@@H](C)C(=O)N[C@@H](Cc1c[nH]c2ccccc12)C(=O)O` (H-KLFKKFAKKFLKLFKAW-OH)?
MIC (Pseudomonas aeruginosa [1]): 12.5 µg/mL (≈ 5.76 µM); MIC (Pseudomonas aeruginosa [2]): 25 µg/mL (≈ 11.5 µM); MIC (Pseudomonas aeruginosa [3]): 6.25 µg/mL (≈ 2.88 µM); MIC (Staphylococcus aureus [4]): 50 µg/mL (≈ 23 µM); MIC (Pseudomonas aeruginosa [5]): 25 µg/mL (≈ 11.5 µM); MIC (Pseudomonas aeruginosa [6]): 12.5 µg/mL (≈ 5.76 µM); Hemolysis [7]: 5%; MIC (Staphylococcus aureus [8]): 25 µg/mL (≈ 11.5 µM); MIC (Staphylococcus aureus [9]): 25 µg/mL (≈ 11.5 µM); MIC (Pseudomonas aeruginosa [10]): 12.5 µg/mL (≈ 5.76 µM); MIC (Staphylococcus aureus [11]): 25 µg/mL (≈ 11.5 µM); MIC (Pseudomonas aeruginosa [12]): 12.5 µg/mL (≈ 5.76 µM); Hemolysis [13]: 40%; MIC (Enterobacter cloacae [14]): 12.5 µg/mL (≈ 5.76 µM); MIC (Pseudomonas aeruginosa [15]): 6.25 µg/mL (≈ 2.88 µM); MIC (Shigella flexneri): 3.12 µg/mL (≈ 1.44 µM); MIC (Staphylococcus aureus [16]): 3.12 µg/mL (≈ 1.44 µM); MIC (Staphylococcus aureus [17]): 25 µg/mL (≈ 11.5 µM); MIC (Staphylococcus aureus [18]): 25 µg/mL (≈ 11.5 µM); MIC (Staphylococcus aureus [19]): 25 µg/mL (≈ 11.5 µM); MIC (Pseudomonas aeruginosa [20]): > 100 µg/mL; MIC (Enterobacter cloacae [21]): 6.25 µg/mL (≈ 2.88 µM); MIC (Proteus mirabilis): > 100 µg/mL; MIC (Pseudomonas aeruginosa [22]): 3.12 µg/mL (≈ 1.44 µM); MIC (Staphylococcus aureus [23]): 50 µg/mL (≈ 23 µM); MIC (Staphylococcus aureus [24]): 25 µg/mL (≈ 11.5 µM); Hemolysis [25]: 15%; MIC (Staphylococcus aureus [26]): 25 µg/mL (≈ 11.5 µM); MIC (Pseudomonas aeruginosa [27]): 50 µg/mL (≈ 23 µM); MIC (Escherichia coli): 6.25 µg/mL (≈ 2.88 µM); Hemolysis [28]: 26%; MIC (Klebsiella pneumoniae): 12.5 µg/mL (≈ 5.76 µM); MIC (Staphylococcus aureus [29]): 25 µg/mL (≈ 11.5 µM); MIC (Pseudomonas aeruginosa [30]): 6.25 µg/mL (≈ 2.88 µM); MIC (Pseudomonas aeruginosa [31]): 12.5 µg/mL (≈ 5.76 µM); MIC [32]: 12.5 µg/mL (≈ 5.76 µM); MIC [33]: 6.25 µg/mL (≈ 2.88 µM)

Which MIC (Pseudomonas aeruginosa [10]) does the source give for `CC(C)C[C@H](NC(=O)[C@H](CCCCN)NC(=O)[C@H](CCCCN)NC(=O)[C@H](Cc1c[nH]c2ccccc12)NC(=O)[C@H](CCCCN)NC(=O)[C@H](CCCCN)NC(=O)[C@H](CCCCN)NC(=O)[C@H](C)NC(=O)[C@H](CCCCN)NC(=O)[C@H](CCCCN)NC(=O)[C@H](Cc1c[nH]c2ccccc12)NC(=O)[C@H](C)NC(=O)[C@@H](N)CCCCN)C(=O)N[C@@H](C)C(=O)N[C@@H](CCCCN)C(=O)N[C@@H](CCCCN)C(=O)N[C@@H](Cc1c[nH]c2ccccc12)C(=O)O` (H-KAWKKAKKKWKKLAKKW-OH) here?
The MIC was > 200 µg/mL.

What about the MIC (Staphylococcus aureus [34]) of the same compound?
The MIC was 200 µg/mL (≈ 91.5 µM).

And the MIC (Escherichia coli)?
Its MIC is 200 µg/mL (≈ 91.5 µM).

Which results are given for `NCCCC[C@H](NC(=O)[C@H](CCCCN)NC(=O)[C@H](Cc1c[nH]c2ccccc12)NC(=O)[C@H](Cc1c[nH]c2ccccc12)NC(=O)[C@H](CCCCN)NC(=O)[C@H](Cc1c[nH]c2ccccc12)NC(=O)[C@H](Cc1c[nH]c2ccccc12)NC(=O)[C@H](CCCCN)NC(=O)[C@@H](N)CCCCN)C(=O)N[C@@H](Cc1c[nH]c2ccccc12)C(=O)O` (H-KKWWKWWKKW-OH)?
MIC (Pseudomonas aeruginosa [10]): 50 µg/mL (≈ 31.4 µM); MIC (Staphylococcus aureus [34]): 12.5 µg/mL (≈ 7.86 µM); MIC (Escherichia coli): 50 µg/mL (≈ 31.4 µM)

What does the source list for `CC(C)C[C@H](NC(=O)[C@H](Cc1c[nH]cn1)NC(=O)[C@H](CC(C)C)NC(=O)[C@H](Cc1c[nH]c2ccccc12)NC(=O)[C@H](Cc1c[nH]cn1)NC(=O)[C@H](Cc1c[nH]cn1)NC(=O)[C@H](C)NC(=O)[C@H](Cc1c[nH]c2ccccc12)NC(=O)[C@H](Cc1c[nH]cn1)NC(=O)[C@H](Cc1c[nH]cn1)NC(=O)[C@H](Cc1c[nH]c2ccccc12)NC(=O)[C@H](CC(C)C)NC(=O)[C@@H](N)Cc1c[nH]cn1)C(=O)N[C@@H](Cc1c[nH]c2ccccc12)C(=O)N[C@@H](Cc1c[nH]cn1)C(=O)N[C@@H](C)C(=O)N[C@@H](Cc1c[nH]c2ccccc12)C(=O)O` (H-HLWHHWAHHWLHLWHAW-OH)?
Hemolysis [7]: 0%; MIC (Pseudomonas aeruginosa [10]): 12.5 µg/mL (≈ 5.23 µM); MIC (Staphylococcus aureus [34]): 50 µg/mL (≈ 20.9 µM); Hemolysis [13]: 0%; MIC (Enterobacter cloacae [14]): 50 µg/mL (≈ 20.9 µM); MIC (Shigella flexneri): 12.5 µg/mL (≈ 5.23 µM); MIC (Enterobacter cloacae [21]): < 0.39 µg/mL; MIC [35]: > 100 µg/mL; MIC (Proteus mirabilis): > 100 µg/mL; Hemolysis [25]: 0%; MIC (Escherichia coli): 25 µg/mL (≈ 10.5 µM); Hemolysis [28]: 0%; MIC (Klebsiella pneumoniae): > 100 µg/mL; MIC [33]: < 0.39 µg/mL
